# MrgX1 PAM: human MrgX1 positive allosteric modulation, primary screen | MrgX1-HEK293, Fluo-4 calcium flux, FDSS; hits give high values | B-score at 10 µM | Q96LB2 | actives 0.63% (n = 310,000);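 active means plate-corrected calcium response at least 3 library SD above typical, normal starting fluorescence, not activating the receptor alone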;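 further: compound read alongside a low EC10 to EC30 dose of BAM8-22 agonist; peak minus trough fluorescence over baseline measured at the second addition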
# Target sequence (Q96LB2 whole entry, looked up): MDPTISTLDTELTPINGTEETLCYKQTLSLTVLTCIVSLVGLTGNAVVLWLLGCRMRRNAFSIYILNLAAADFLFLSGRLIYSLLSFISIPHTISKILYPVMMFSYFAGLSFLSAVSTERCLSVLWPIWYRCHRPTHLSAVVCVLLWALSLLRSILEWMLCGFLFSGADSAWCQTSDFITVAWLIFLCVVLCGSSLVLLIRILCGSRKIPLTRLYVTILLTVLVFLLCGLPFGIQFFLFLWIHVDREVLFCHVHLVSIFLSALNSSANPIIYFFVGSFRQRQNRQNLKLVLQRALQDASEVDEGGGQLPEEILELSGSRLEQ
# Hep lipid drop: hepatic lipid droplet formation modulation; inhibition, % at 6.5 µM; actives 0.4% (n = 240,000); AML12 mouse hepatocytes, oleate lipid droplets, BODIPY imaging;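 active means lipid droplet intensity inhibited by at least 50%, with more than 500 cells counted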
#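 Technique: fluorescence imaging, 20x objective, two fields per well / Assay system: AML12 hepatocytes (mouse) / Measure: % inhibition of lipid droplet signal / Doses: 6.5 µM single-point dosing / Incubation: overnight exposure / Reagent: 100 µM oleic acid challenge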
# RGS4 block: human RGS4 inhibition; P49798; HEK293 M3R/RGS4 inducible, Fluo-4 calcium flux; hits give high values; triggered by carbachol at its EC20; B-score at 10 µM; actives 0.45% (n = 310,000); AID 463165;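 active means B-score, a plate-corrected calcium signal, over three deviations above library mean, with baseline fluorescence within five deviations of library mean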;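 further: RGS4 expression induced by doxycycline in cells with stable M3 receptor; B-score is computed from the integrated fluorescence ratio over baseline after carbachol; higher B-score means a larger calcium signal and so more RGS4 inhibition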
# Target sequence (P49798 whole entry, looked up): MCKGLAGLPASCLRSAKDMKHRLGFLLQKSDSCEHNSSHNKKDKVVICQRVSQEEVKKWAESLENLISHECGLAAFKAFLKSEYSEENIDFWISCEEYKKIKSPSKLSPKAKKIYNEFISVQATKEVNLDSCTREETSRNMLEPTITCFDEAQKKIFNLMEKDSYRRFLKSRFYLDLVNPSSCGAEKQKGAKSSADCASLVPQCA
# MrgX1 antagonist: blocks BAM8-22 activation of human MrgX1 receptor; AID 588676; MRGX1-HEK293 calcium flux, Fluo-4, BAM8-22 antagonism; hits give low values; actives 1.3% (n = 310,000); B-score at 10 µM; Q96LB2;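 active means calcium-response B-score plate-corrected more than 3 library SD below zero, starting fluorescence within 5 deviations, no agonist response on first addition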;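 further: peak minus trough fluorescence over baseline after final BAM8-22 challenge near maximal dose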
# RGS4 pot: RGS4 potentiation or activation; HEK293 M3R/inducible RGS4, carbachol calcium flux Fluo4; hits give low values; B-score at 10 µM; actives 0.92% (n = 310,000); AID 463111;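 active means B-score of the integrated calcium signal more than 4 SD below the library mean, with starting fluorescence not abnormally high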;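 further: negative B-score means reduced calcium response which marks RGS4 activation or potentiation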
#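 Material: Inducible-RGS4 HEK293 cells carrying M3 receptor; also added: carbachol at ECmax as muscarinic agonist stimulus; incubation: compound preincubation 20 min at room temperature before agonist; signal: Fluo4-AM (2 µM) calcium-flux fluorescence, kinetic read; measure: integrated calcium ratio converted to B score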
# MrgX1 ag: human MrgX1 receptor agonism, primary screen. Q96LB2. B-score at 10 µM. actives 0.44% (n = 310,000). AID 588627. MrgX1-HEK293 cells, Fluo-4 calcium fluorescence, agonist mode; hits give high values;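 active means calcium response B-score plate-corrected fluorescence ratio at least 3 library SD, with starting fluorescence B-score inside 5 SD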
#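 System – MrgX1-expressing HEK293 cells · Incubation – cells plated overnight, dye loaded 0.5 h 37 °C, 0.5 h room temperature · Technique – kinetic Fluo-4 NW fluorescence of intracellular calcium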
# MrgX1 allo conf: human MrgX1 positive allosteric modulation, re-confirmation | shares compounds with MrgX1 PAM | MrgX1-HEK293, Fluo-4 calcium fluorescence, FDSS | activation (ratio percentage), % at 10 µM | actives 13% (n = 1,200) | AID 602413;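 active means ratio at least 3 SD above the weak peptide control, stable starting fluorescence, no direct agonism earlier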;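 further: compound followed by low BAM8-22 agonist challenge near EC20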
# HEK293 Ca flux: activity in parental HEK293 cells lacking MrgX1; shares compounds with MrgX1 antagonist; Fluo-4 calcium fluorescence, FDSS; fluorescence ratio F(max-min)/F0 at 10 µM; actives 2% (n = 4,000); AID 624111;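 active means duplicate-averaged calcium fluorescence ratio at least three times the standard deviation of buffer wells, a nonspecific response in parental cells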
# HEK293 Ca counter: counter-screen for MrgX1 allosteric activators: effect in parental HEK293 cells; shares compounds with MrgX1 antagonist; parental HEK293 calcium flux, Fluo-4 fluorescence ratio; hits give high values; fluorescence ratio F(max-min)/F0 at 10 µM; actives 0.4% (n = 4,000);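 active means calcium fluorescence ratio, averaged over duplicates, at least 3 SD of the buffer-well ratio, meaning a nonspecific response in receptor-free cells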;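 further: untransfected parental HEK293 lacking MrgX1 used as counterscreen for MrgX1 allosteric activators; fluorescence change taken during the second addition on a kinetic imager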
# HEK293 Ca cntr2: activity in parental HEK293 cells lacking MrgX1 receptor | shares compounds with MrgX1 antagonist | Fluo-4 calcium fluorescence (FDSS); hits give high values | fluorescence ratio F(max-min)/F0 at 10 µM | actives 8.7% (n = 4,000);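 active means calcium fluorescence ratio at least three times the spread of buffer wells, meaning a non-specific response in parental cells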
# * hit, by the source's call; i = inactive; x = no result given. Rows were chosen to be rich in hits. Some 3.8% of all compounds tested hit in one or more screens of this group.
SMILES,MrgX1 PAM,Hep lipid drop,RGS4 block,MrgX1 antagonist,RGS4 pot,MrgX1 ag,MrgX1 allo conf,HEK293 Ca flux,HEK293 Ca counter,HEK293 Ca cntr2
NS(=O)(=O)c1ccc(CCNS(=O)(=O)Cc2ccc(Cl)cc2)cc1,i,12,i,i,i,i,x,x,x,x
CCc1c(C(=O)N/N=C/c2cccs2)nnn1-c1nonc1N,i,-1,i,i,i,i,x,x,x,x
c1ccc2cc(OCCOCCOc3ccc4ccccc4c3)ccc2c1,13*,2,i,i,i,i,i,i,i,i
COCc1cc(Sc2ccc(Cl)cc2)nc(C)n1,8.4*,0,i,i,i,i,i,i,i,i
O=C(OCC(=O)N1CCCC1)c1ccc(S(=O)(=O)Nc2ccccc2)cc1,12*,2,i,i,i,i,i,i,i,i
Cc1cccc(OCC(=O)Nc2ccccc2N2CCCC2)c1C,26*,x,i,i,i,i,25%*,i,i,i
Cc1ccc(OCc2n[nH]c(=S)n2-c2ccccc2)cc1C,8.7*,22,i,i,i,i,i,i,i,i
O=C(O)CCn1c2ccccc2c2nc3ccccc3nc21,i,-6,i,i,i,i,x,x,x,x
COc1cc(OC)c(C2SCCCS2)cc1OC,13*,-18,i,i,i,i,6.3%*,i,i,i
CN(C)CCCN(C(=O)c1ccco1)c1nc2ccc(Br)cc2s1,6.5*,-8,i,i,i,i,i,i,i,i
O=C(NCc1ccccn1)c1cc(Cl)ccc1OCc1ccccc1,6.9*,-17,i,i,i,i,i,i,i,i
CS(=O)(=O)n1nc(OC(=O)c2cc(Br)ccc2Cl)cc1N,i,18,i,i,i,i,x,x,x,x
Nn1c(SCc2nc3ccccn3c2Br)nnc1-c1cccnc1,i,x,i,i,i,i,x,x,x,x
CC(C)(C)Nc1ncnc2c1cnn2-c1ccccc1,7.7*,-23,i,i,i,i,i,i,i,i
Cc1cc(Cl)ccc1OCC(=O)N1C(C)CCCC1C (stereo not drawn),12*,-25,i,i,i,i,i,i,i,i
COc1cccc(C(=O)NCCn2ccc3ccccc32)c1,8.8*,20,i,i,i,i,i,i,i,i
CC(C)CC(CO)N1CCN(C(=O)c2ccc(C(C)(C)C)cc2)CCC1=O (stereo not drawn),i,5,x,i,x,i,x,x,x,x
O=C(NCCNc1ccc([N+](=O)[O-])cc1)c1ccc(Cl)cc1,i,3,i,i,i,i,x,x,x,x
COc1ccc(N(CC(=O)Nc2ccccc2F)S(=O)(=O)c2ccc(OC)c(OC)c2)cc1,i,-3,i,i,i,i,x,x,x,x
Cc1ccn2c(Nc3ccccc3C)c(-c3ccccn3)nc2c1,9.1*,-2,i,i,i,i,i,i,i,i
Cc1ccn2cc(-c3ccc(Br)cc3)nc2c1,15*,-25,i,i,i,i,i,i,i,i
COc1ccc(C(C)NC(=O)Nc2ccc(C(C)=O)cc2)cc1OC (stereo not drawn),i,-2,i,i,i,i,x,x,x,x
CC(C)(CNC(=O)c1ccc(Br)o1)CNC(=O)c1ccc(Br)o1,x,-2,i,x,i,x,x,x,x,x
OCC[C@H]1C[C@@H](O)[C@H](O)[C@]2(Cc3ccccc3CCO2)O1,i,x,x,i,x,i,x,x,x,x
NC(=O)c1c(NC(=O)C2c3ccccc3Oc3ccccc32)sc2c1CCCCC2,13*,-23,i,i,i,i,i,i,i,i
SMILES,MrgX1 PAM,Hep lipid drop,RGS4 block,MrgX1 antagonist,RGS4 pot,MrgX1 ag,MrgX1 allo conf,HEK293 Ca flux,HEK293 Ca counter,HEK293 Ca cntr2
Cc1ccc(S(=O)(=O)NNC(=O)C(O)(c2ccccc2)c2ccccc2)cc1,i,-9,i,i,i,i,x,x,x,x
C/C(=N\NC(=O)CNC(=O)c1cccc(F)c1)c1ccc2ccccc2c1,i,16,i,i,i,i,x,x,x,x
O=C(O)c1ccccc1-c1ccccc1C(=O)Nc1ccccc1,i,x,i,i,i,i,x,x,x,x
CCC1(Cc2ccccc2)NC(=O)c2ccccc2O1 (stereo not drawn),12*,-6,i,i,i,i,i,i,i,i
COc1cccc(CNc2ccc(Br)cn2)c1O,12*,x,i,i,i,i,i,i,i,i
Cc1cccc(-n2ncc3c(NCc4ccccc4)ncnc32)c1,i,-11,i,i,i,i,x,x,x,x
CC(=O)c1ccc(N2CCN(c3ncccn3)CC2)cc1,i,-4,i,i,i,i,x,x,x,x
Cc1sc2ncnc(NCC(C)(C)N3CCOCC3)c2c1C,8.7*,-8,i,i,i,i,i,i,i,i
Cc1ccc2nc(C)cc(NCCO)c2c1,i,10,i,i,i,i,x,x,x,x
C=CCOc1ccccc1CNCCc1ccc(S(N)(=O)=O)cc1,i,6,i,i,i,i,x,x,x,x
S=C(NCCCN1CCOCC1)Nc1cccc(Cl)c1,11*,14,i,i,i,i,i,i,i,i
